This is a sample that favours compounds with a hit; in the whole collection about 2.6% have one here.
INS-1E GSIS act = primary screen for activators of insulin secretion dependent on glucose, INS-1E cells, GLuc reporter luminescence. INS-1E GLuc reporter insulin secretion, 2-3 h. activation, % at 16.6 µM. 370,000 compounds, 0.61% hits;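 active = lowest replicate activation of at least 40%, so every replicate reaches that level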;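 note: 0% = median of neutral control wells and 100% = median of IBMX positive control wells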
ERAP1 inh = inhibitors of human ERAP1 aminopeptidase; recombinant ERAP1, Leu-AMC fluorescence, 60 min; inhibition, % at 10.7 µM; Q9NZ08; AID 652197; 340,000 compounds, 0.15% hits;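 active = mean replicate inhibition of at least 30%, or all replicates individually reaching that 30% level; inactive = mean below 30% and not every replicate reaching it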;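 note: 0% = neutral control wells and 100% = L-leucinethiol positive control wells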
DENV2 CPE rescue = protects cells from dengue virus 2 cytopathic effect | DENV2-infected cells, cytopathic effect rescue, plate reader | CPE inhibition, % at 9.99 µM | 350,000 compounds, 1.7% hits; in the data active = CPE inhibition above about 20%, passing the limit was not always enough; tested in BHK-21 cells;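 note: 0% = median of neutral control wells and 100% = median of positive control wells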
E-selectin induc = induces E-selectin expression in human endothelial cells; P16581; HUVEC E-selectin immunofluorescence imaging; normalized: neutral wells 0, TNF-alpha wells 100; activation, % at 7.58 µM; 260,000 compounds, 0.37% hits; AID 686992;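 active = mean E-selectin-positive cell signal at least 10% of the positive control, reached in at least 60% of replicates, without over 20% cell loss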
Target sequence (P16581 whole entry, looked up): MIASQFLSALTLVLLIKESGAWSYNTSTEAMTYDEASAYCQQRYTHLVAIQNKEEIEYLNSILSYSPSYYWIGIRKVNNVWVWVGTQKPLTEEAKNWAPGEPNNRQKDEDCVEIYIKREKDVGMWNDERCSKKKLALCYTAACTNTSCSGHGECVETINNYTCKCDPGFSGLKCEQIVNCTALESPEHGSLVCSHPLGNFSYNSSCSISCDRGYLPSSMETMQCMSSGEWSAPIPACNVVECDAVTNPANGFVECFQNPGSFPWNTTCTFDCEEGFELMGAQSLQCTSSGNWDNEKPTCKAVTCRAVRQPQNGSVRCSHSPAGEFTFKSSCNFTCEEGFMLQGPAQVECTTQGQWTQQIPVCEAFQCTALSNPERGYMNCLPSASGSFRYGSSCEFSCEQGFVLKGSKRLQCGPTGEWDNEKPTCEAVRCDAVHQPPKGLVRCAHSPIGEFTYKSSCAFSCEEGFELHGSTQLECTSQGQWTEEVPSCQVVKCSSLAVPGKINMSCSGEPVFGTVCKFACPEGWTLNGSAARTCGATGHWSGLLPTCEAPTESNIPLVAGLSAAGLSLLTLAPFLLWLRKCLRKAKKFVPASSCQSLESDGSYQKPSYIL
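Read-out basis: % PE-positive cells; Test system: HUVEC primary endothelial cells; Technique: immunofluorescence imaging; Dosing: single-point compound dose.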
miR-122 sensor = miR-122 inhibition in Huh7 cells; Huh7 miR-122 Renilla luciferase sensor, 48 h; neutral wells = 0, positive control = 100; activation (reporter increase), % at 12.5 µM; 340,000 compounds, 0.3% hits; AID 602342;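 active = mean replicate activation score at least 90 and every replicate individually at or above 90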;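 note: higher luciferase means less miR-122 activity so hits act as miR-122 inhibitors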
CFTR F508del cor = CFTR F508del correction in bronchial cells; AID 720511; 350,000 compounds, 0.36% hits; activity (quench increase), % at 7.58 µM; CFBE cells, YFP halide quenching; stimulated with forskolin plus potentiator P3; % fluorescence drop versus neutral controls;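 active = mean added fluorescence quench of at least 8% versus neutral control, with both replicates also reaching 8%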;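 note: cells transiently co-express mutant CFTR-F508del with the halide-sensitive YFP; corrector assay measuring rescue of mutant channel to the surface after 24 h compound exposure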
* marks the source's active call; other numbers are inactive results; . = no result given; ! = a repeat was not active; [ ] = dose if it differs, or a comment.

SMILES | INS-1E GSIS act | ERAP1 inh | DENV2 CPE rescue | E-selectin induc | miR-122 sensor | CFTR F508del cor
O=C(Cc1ccncc1)NCC[C@H]1CC[C@@H](NC(=O)Nc2ccc(F)cc2)[C@@H](CO)O1 | 7 | -1 | 1 | 0 | . | 0
O=C(NC[C@H]1N[C@@H](CO)[C@H]1c1ccc(-c2ccccc2)cc1)c1ccccc1F | -1 | 2 | 8 | 0 | -18[16.7 µM] | 0
C[C@H](CO)N1C[C@H](C)[C@H](CN(C)S(=O)(=O)c2ccc(Cl)cc2)Oc2ccc(NS(=O)(=O)c3cccs3)cc2C1=O | -18 | -1 | -3 | 1 | 4[16.7 µM] | -2
OCCCNc1nc(-c2ccccc2)c2cc(Br)ccc2n1 | 55* | -14 | -9 | 0 | . | 0
Cc1cc(C)c(C(=O)/C=C/c2cccc3ccccc23)c(=O)[nH]1 | 6 | -1 | -2 | 2 | . | -11
Cc1ccc(S(=O)(=O)N(C)C[C@H]2Oc3ccc(NC(=O)Cc4ccccc4)cc3C(=O)N([C@H](C)CO)C[C@@H]2C)cc1 | -15 | -4 | 66* | 0 | -6[16.7 µM] | 0
CCCN1[C@@H]2c3ccc(-c4ccccc4)c(=O)n3C[C@@H]2[C@@H](CO)[C@@H]1C(=O)N1CCOCC1 | 5 | -3 | -15 | 0 | . | .
CC(C)C#Cc1ccc([C@H]2[C@H](CO)N3CCCCN(S(=O)(=O)Cc4ccccc4)C[C@@H]23)cc1 | -12 | . | . | -1 | -1[16.7 µM] | -3
CC(C)NC(=O)N1[C@H](C(=O)N2CCC(Cc3ccccc3)CC2)[C@@H](CO)[C@@H]2Cn3c(cccc3=O)[C@@H]21 | 22 | 4 | 26* | 0 | 22[16.7 µM] | -1
COc1ccc(Br)cc1C(=O)Nc1cc(C)cc(C)c1 | 82* | . | . | . | 11 | .
C=C1C(=O)[C@]23C[C@H]1CCC2[C@@]1(C)C(C[C@@H]3O)[C@](C)(C(=O)OC)CC[C@@H]1OC(C)=O (stereo partly drawn) | 134* | 6 | 8 | -1 | -25 | -2
O=C(NC1CCC1)[C@@H]1[C@@H](CO)[C@@H]2Cn3c(cccc3=O)[C@@H]2N1CCc1ccccc1 | 27 | -3 | -2 | 0 | . | .
CC(C)(C)C(=O)NCCc1nc2ccccc2n1CC(=O)c1ccccc1 | -1 | 18 | -5 | 0 | 3 | -4
COCC(=O)N(C)C[C@H]1Oc2cc(-c3ccc(C)cc3)ccc2S(=O)(=O)N([C@@H](C)CO)C[C@@H]1C | -3 | 0 | 0 | 0 | -18[16.7 µM] | 3
C[C@@H]1CN([C@@H](C)CO)C(=O)c2cc(C#CCc3ccccc3)cnc2O[C@H]1CN(C)C(=O)C1CC1 | 51 | 0 | 9 | 0 | 2[16.7 µM] | -2
CCCN[C@@H]1C(=O)N2C(C(=O)OCCC)=C(C)CS[C@H]12 | . | 2 | 72* | . | 7 | 1
C[C@@H]1CCCCO[C@@H](CN(C)S(=O)(=O)c2cn(C)cn2)[C@@H](C)CN([C@H](C)CO)C(=O)c2cc(NS(=O)(=O)c3cccs3)ccc2O1 | 8 | 1 | 30* | 0 | 7[16.7 µM] | 1
CO[C@H]1CN(C)C(=O)c2cc(NC(C)=O)ccc2OC[C@H](C)N(Cc2cncnc2)C[C@H]1C | 14 | -1 | 1 | 3 | -1[16.7 µM] | -4
COc1cccc(S(=O)(=O)Nc2ccc3c(c2)C(=O)N(C)C[C@H](OC)[C@H](C)CN[C@@H](C)CO3)c1 | 14 | -1 | 20*! | 0 | -6[16.7 µM] | 0
CCC(=O)N1CC[C@@H]2[C@H](CO)Nc3ccc(-c4ccccc4)cc3[C@@H]21 | 1 | . | . | 0 | -6[16.7 µM] | 0
C[C@H](CO)N1C[C@H](C)[C@H](CN(C)C(=O)C2CCC2)Oc2ncc(C3=CCCC3)cc2C1=O | 13 | -2 | 30* | 0 | 22[16.7 µM] | 1
C[C@@H]1CN([C@H](C)CO)C(=O)c2cc(C#CC(C)(C)O)cnc2O[C@H]1CN(C)Cc1cccc(F)c1 | 2 | . | . | -1 | 10[16.7 µM] | 1
COc1cc(CN(C)C(=O)C(=O)c2c[nH]c3ccccc23)ccc1O | -21 | -1 | -5 | 0 | 146* | 1
